Rows were chosen to be rich in hits. Some 3.8% of all compounds tested hit in one or more screens of this group.
MPTP block = permeability transition pore inhibition; isolated mouse mitochondria, Ca2+ swelling absorbance, 30 min; inhibition, % at 10 µM; hit rate 1.4% among 360,000; AID 602449;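 active means inhibition of 50% or more, scaled per plate between neutral and stimulator controls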;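 further: 0% = DMSO wells given calcium and 100% = 1 mM EGTA wells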
Granule exo inh = blocks lytic granule exocytosis; TALL-104 LAMP-1 surface exposure, flow cytometry; cells stimulated with thapsigargin and PMA; inhibition, % at 10 µM; hit rate 0.66% among 360,000;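 active means inhibition above about 55%, limit read from the data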
Beta2AR agonist = activates human beta-2 adrenergic receptor causing internalization. P07550. Am2.2-beta2AR cells, FAP receptor internalization, flow cytometry. response, % (test concentration not listed). hit rate 0.43% among 340,000;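 active means response above a set limit, near 3 SD of response in nonfluorescent compounds, cut at about 42% in these data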
Target sequence (P07550 whole entry, looked up): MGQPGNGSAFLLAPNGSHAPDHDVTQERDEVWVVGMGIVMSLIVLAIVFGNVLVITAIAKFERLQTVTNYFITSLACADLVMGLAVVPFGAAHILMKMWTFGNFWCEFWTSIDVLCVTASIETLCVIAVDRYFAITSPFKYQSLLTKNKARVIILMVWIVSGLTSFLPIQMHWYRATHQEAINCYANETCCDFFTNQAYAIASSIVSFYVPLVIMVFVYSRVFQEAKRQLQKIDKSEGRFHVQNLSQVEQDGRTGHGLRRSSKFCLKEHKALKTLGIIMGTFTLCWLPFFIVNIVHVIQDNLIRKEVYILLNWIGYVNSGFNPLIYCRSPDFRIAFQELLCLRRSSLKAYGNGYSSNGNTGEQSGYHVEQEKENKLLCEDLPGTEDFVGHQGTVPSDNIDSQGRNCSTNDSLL
T cell HTS = T cell immune modulation candidate. hit rate 0.068% among 330,000. response (vesicle binding), % at 7 µM. 2C CD8+ T cell-vesicle binding, flow cytometry; active compounds read low. AID 2052;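 active means response, share of CD8 T cells binding vesicles, and their 90th percentile fluorescence all below set limits, cut at about 80% in these data, passing the limit was not always enough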;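 further: values below 100% mean blocked vesicle binding to the CD8+ T cells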
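Also added: QL9-peptide-loaded Drosophila micro-vesicles bearing Ld, ICAM-1 and B7-1; Test system: purified 2C TCR transgenic mouse naive CD8+ T cells; Measured by: cytometric PE anti-B7-1 and Alexa647 anti-CD8 signals after 1% paraformaldehyde fixation; Timing: binding step 1.5 h, 37 °C, antibody labelling 20 min, ice.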
V-ATPase pH = yeast V-ATPase proton transport regulation by pHLuorin | S. cerevisiae, pHLuorin cytosolic pH fluorescence | response, % at 10 µM | hit rate 0.37% among 350,000; in the data active means response mostly above about 7.3%, no sharp cut-off; inactive means mostly below about 5.4%; further: actives read high
rCAG RNA binder = r(CAG) repeat RNA binding; TO-PRO-1 dye displacement fluorescence; inhibition, % at 3 µM; hit rate 1.3% among 370,000; AID 651821;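 active means inhibition above the plate cutoff, the mean of all test compounds on that plate plus 3 SD, cut at about 35% in these data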;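 further: 0% = DMSO alone and 100% = 100 µM mitoxantrone as full dye displacement; higher means more dye released from RNA so lower well fluorescence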
Rh123 counter = Rhodamine 123 counter-screen of mitochondrial pore hits; hit rate 78% among 5,000; isolated mitochondria, membrane potential, Rhodamine 123 fluorescence; AID 624504; shares compounds with MPTP block; inhibition, % at 10 µM; in the data active means inhibition above about 22%;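 further: 0% = DMSO vehicle and 100% = positive control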
Starred values were filed as active, the others as inactive.

c1ccc2c(CCNc3ncnc4nc[nH]c34)cccc2c1 was read as MPTP block 64*, Granule exo inh 22, Beta2AR agonist 15, T cell HTS 397, V-ATPase pH -3, rCAG RNA binder 1 and Rh123 counter 33*.
Screening COc1ccc(-c2cc(C(F)(F)F)c(C#N)c(SCC(=O)O)n2)cc1OC returned T cell HTS 440.
`CCOC(=O)c1c(C)n(C)c2cc([N+](=O)[O-])c(O)c([N+](=O)[O-])c12` gave MPTP block 3, Granule exo inh 3, Beta2AR agonist 2, T cell HTS 233, V-ATPase pH -2 and rCAG RNA binder -1.
`CN(C(=O)[C@@H](C1CC1)[C@@H](O)c1ccc2ccccc2c1)c1ccccc1` gave rCAG RNA binder -3.
Screening CN(N=Cc1ccccc1O)C(=O)c1ccccc1N returned rCAG RNA binder 0.
Screening O=C(NCCCSc1ccccc1)c1cc(Br)ccc1O returned MPTP block 75*, Granule exo inh 3, Beta2AR agonist 11, T cell HTS 254, V-ATPase pH 4, rCAG RNA binder 10 and Rh123 counter 86*.
Screening O=C(NC(=S)Nc1ccc(N2CCOCC2)cc1)c1cccc(Cl)c1Cl returned MPTP block 0, Granule exo inh 1, Beta2AR agonist 1, T cell HTS 316, V-ATPase pH -2 and rCAG RNA binder -1.
Cc1nc2ccccn2c1C(=O)CSc1ccc(Cl)cc1Cl was read as MPTP block 72*, Granule exo inh 3, Beta2AR agonist -11, T cell HTS inactive, V-ATPase pH 3, rCAG RNA binder -2 and Rh123 counter 4.
For Cc1cc(OC(C)C(=O)NC(Cc2c[nH]c3ccc(O)cc23)C(=O)O)c2c(C)c(C)c(=O)oc2c1 (configuration not stated) the results were MPTP block 0, Granule exo inh -5, Beta2AR agonist 0, T cell HTS 317, V-ATPase pH 1 and rCAG RNA binder 13.
`O=C1CCCC2=C1[C@@]1(O[C@H]3C=CC=CN23)C(=O)N(c2ccccc2)c2ccccc21` gave rCAG RNA binder 7.
Screening Cc1cc(C)nc(NC(=S)NC(=O)c2ccccc2F)n1 returned MPTP block 2, Granule exo inh 0, Beta2AR agonist -8, T cell HTS 263, V-ATPase pH 5 and rCAG RNA binder 1.
Screening CCCCOCCCNC(=O)C[C@H]1C[C@@]2(C(=O)OC)C(=C[C@H](C(C)C)O[C@@H]2C2CC2)N(Cc2cccc3ccccc23)C1=O returned rCAG RNA binder 4.
Screening CCCCCCCCN1CCS(=O)(=O)N(Cc2ccccc2)C(C(=O)OC)C1 (configuration not stated) returned rCAG RNA binder -2.
`CCCNC(=O)c1cc(S(=O)(=O)N2CCc3ccccc32)cn1C` gave MPTP block 71*, Granule exo inh 2, Beta2AR agonist 4, T cell HTS 931, V-ATPase pH 3, rCAG RNA binder 2 and Rh123 counter 44*.
`Cc1ccc(S(=O)(=O)N2[C@@H](c3cccc(Cl)c3)C(C(=O)O)=CC[C@H]2c2cccc(C)c2)cc1` gave MPTP block 0, Granule exo inh -4, Beta2AR agonist 5, T cell HTS 354, V-ATPase pH -2 and rCAG RNA binder 10.
Screening Cc1ccc(NC(=S)Nc2ccc(OC(F)F)c(Cl)c2)cc1Cl returned MPTP block 95*, Granule exo inh 1, Beta2AR agonist 1, T cell HTS 412, V-ATPase pH 2, rCAG RNA binder 4 and Rh123 counter 92*.
Cc1ccc(C(C#N)c2ccc3c(C(F)(F)F)cc(C(F)(F)F)nc3n2)cc1 (configuration not stated) was read as MPTP block 113*, Granule exo inh 3, Beta2AR agonist 14, T cell HTS 436, V-ATPase pH -1, rCAG RNA binder 0 and Rh123 counter 68*.
O=S(=O)(Nc1cc2nc3ccccc3nc2n1Cc1ccccc1)c1ccc(Cl)cc1 was read as MPTP block 58*, Granule exo inh 66*, Beta2AR agonist -26, T cell HTS inactive, V-ATPase pH -1, rCAG RNA binder 15 and Rh123 counter 36*.
For COC(=O)[C@]12C[C@H](CC(=O)N3CCCC3)C(=O)N(Cc3ccco3)C1=C[C@H](C(C)(C)C)O[C@@H]2C the results were rCAG RNA binder -2.
Screening COc1cc([N+](=O)[O-])ccc1NC(=O)CCCOc1ccccc1 returned MPTP block 1, Granule exo inh -1, Beta2AR agonist 3, T cell HTS 162, V-ATPase pH 3 and rCAG RNA binder 0.
For O=C(Nc1scc(-c2ccccc2)c1C(=O)O)c1ccccc1F the results were MPTP block 0, Granule exo inh 4, Beta2AR agonist 7, T cell HTS 264, V-ATPase pH -3 and rCAG RNA binder 20.
For O=C(Nc1nc(-c2ccc(Cl)cc2)cs1)NC1CCCCC1 the results were MPTP block 92*, Granule exo inh 6, Beta2AR agonist -3, T cell HTS 488, V-ATPase pH 4, rCAG RNA binder 10 and Rh123 counter 88*.
Cn1nc(C(F)(F)F)c(-c2ccc(Br)cc2)c1NC(=O)Nc1ccc(F)cc1F was read as MPTP block 76*, Granule exo inh 3, Beta2AR agonist 13, T cell HTS 215, V-ATPase pH 2, rCAG RNA binder -2 and Rh123 counter 84*.
CCN(CC)S(=O)(=O)c1ccc2oc(C(=O)O)c(C)c2c1 was read as MPTP block 0, Granule exo inh 5, Beta2AR agonist 1, T cell HTS 426, V-ATPase pH 1 and rCAG RNA binder -2.
For CC(NC(=S)NC1CCCCC1)c1ccc(C(C)(C)C)cc1 (configuration not stated) the results were MPTP block 53*, Granule exo inh 5, Beta2AR agonist 7, T cell HTS 214, V-ATPase pH 3, rCAG RNA binder -4 and Rh123 counter 106*.
Screening O=C(COc1ccc(Cl)cc1)Nc1ncc([N+](=O)[O-])s1 returned MPTP block 95*, Granule exo inh 8, Beta2AR agonist 19, V-ATPase pH -1, rCAG RNA binder 19 and Rh123 counter 103*.
CCCC(=O)N1CCC[C@]2(CC[C@@H](CCC(C)=O)O2)C1 was read as rCAG RNA binder 3.
`CCCCc1ccc(NC(=S)NCc2cccs2)cc1` gave MPTP block 84*, Granule exo inh 0, Beta2AR agonist 1, T cell HTS 483, V-ATPase pH 6, rCAG RNA binder 1 and Rh123 counter 80*.

Screening data (PubChem BioAssay)
